Shown are actives, neighbours in structure and some others; about 3.3% of the full set was active somewhere.
rCAG RNA binder: binders of r(CAG) RNA repeats, primary screen, biochemical, fluorescence | r(CAG) RNA repeat, TO-PRO-1 dye displacement fluorescence | inhibition, % at 3 µM | 1.3% of 370,000 active | AID 651821, 2012;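 active means inhibition above the plate cutoff, the mean of all test compounds on that plate plus 3 SD, cut at about 35% in these data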;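 further: 0% = DMSO alone and 100% = 100 µM mitoxantrone as full dye displacement; higher means more dye released from RNA so lower well fluorescence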
PRMT1 inh: PRMT1 methyltransferase inhibitors, primary screen, biochemical, fluorescence polarization. Protein arginine N-methyltransferase 1 (Homo sapiens), Q99873. recombinant PRMT1, activity-based probe fluorescence polarization. inhibition, % at 2.79 µM. 1.3% of 370,000 active. AID 652257, 2013;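 active means inhibition above about 21% made by adding two undisclosed values, limit read from the data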
Target sequence (Q99873 whole entry, looked up): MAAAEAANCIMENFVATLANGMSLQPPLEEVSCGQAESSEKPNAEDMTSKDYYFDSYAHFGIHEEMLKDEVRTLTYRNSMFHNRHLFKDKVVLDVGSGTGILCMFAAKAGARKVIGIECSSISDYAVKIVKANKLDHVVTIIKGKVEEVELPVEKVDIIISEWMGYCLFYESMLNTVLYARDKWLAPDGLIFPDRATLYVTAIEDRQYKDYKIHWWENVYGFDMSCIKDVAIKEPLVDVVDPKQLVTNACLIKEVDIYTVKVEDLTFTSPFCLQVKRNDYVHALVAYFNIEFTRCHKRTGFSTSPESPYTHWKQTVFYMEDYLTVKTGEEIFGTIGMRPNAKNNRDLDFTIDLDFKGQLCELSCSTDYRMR
SIAE primary: human SIAE inhibitors, primary screen, biochemical, fluorescence polarization, FP-Rh probe, 1536-well HTS; 0.69% of 370,000 active; inhibition, % at 9.66 µM; AID 1053197, 2014; Sialate O-acetylesterase (Homo sapiens), Q9HAT2; SIAE FP-Rh probe binding;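 active means inhibition above a cutoff: mean of compounds within the control limits plus 3 SD of those, cut at about 17% in these data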;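 further: 0% = plate median of compound wells and 100% = probe without SIAE protein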
mABHD4 FP: ABHD4 inhibitors, primary screen, biochemical, fluorescence polarization, mouse. inhibition, % at 8.92 µM. 0.54% of 370,000 active. purified mABHD4, FP-Rh probe fluorescence polarization. (Lyso)-N-acylphosphatidylethanolamine lipase (Mus musculus), Q8VD66;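 active means inhibition exceeding the mean over every tested compound plus 3 SD, cut at about 30% in these data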;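 further: 0% = plate median of compound wells and 100% = S159A mutant with DMSO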
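Assay system: wild-type mouse ABHD4 protein; compound: single nominal dose of 8.92 µM, 0.89% DMSO final; schedule: 45 min + 60 min at 25 °C; measured by: FP readout, ex 525 nm / em 598 nm; evaluation: % inhibition of FP-Rh probe binding versus controls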
HTRA1 inhibitor: HTRA1 serine protease inhibitors, primary screen, biochemical, fluorescence polarization, HTS. Q92743. recombinant HTRA1, FP-rhodamine activity-based probe. inhibition, % at 5.96 µM. 0.5% of 340,000 active; in the data active means inhibition above about 36%;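 further: 0% = enzyme with DMSO and 100% = wells lacking enzyme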
mABHD4 conf: ABHD4 inhibitors, retest, confirmation, biochemical, fluorescence polarization, mouse. shares compounds with mABHD4 FP. purified mABHD4, FP-Rh probe fluorescence polarization. inhibition, % at 8.92 µM. 55% of 1,800 active. AID 720658, 2013;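 active means mean inhibition across replicates above the hit cutoff set in the primary screen, cut at about 30% in these data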;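 further: 0% = wild-type ABHD4 with DMSO and 100% = catalytically dead S159A mutant with DMSO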
* marks the source's active call; other numbers are inactive results; x = no result shown; ! = repeats disagree.

SMILES	rCAG RNA binder	PRMT1 inh	SIAE primary	mABHD4 FP	HTRA1 inhibitor	mABHD4 conf
CCOc1cc(C(=O)NCC(C)(C)CNC(=O)c2cc(OCC)c(OCC)c(OCC)c2)cc(OCC)c1OCC	-2	-5	-5	36*	x	34*
O=C(CCCc1nc2ccccc2s1)Nc1ccccc1	-6	0	-3	2	-9	x
CCCCCCCCN1C(=O)[C@@H](CC(=O)N2CCN(C(=O)c3ccco3)CC2)C[C@@]2(C(=O)OC)C1=C[C@H](C(C)(C)C)O[C@@H]2C	6	2	0	-5	x	x
COc1ccccc1CCNC(=O)c1ccc(Br)s1	-7	-1	-2	118*	-12	-12
COC(=O)C1=C(C)N(Cc2ccccc2C(F)(F)F)C(=NCc2cc(OC)c(OC)c(OC)c2)NC1c1cccc(F)c1 (stereo not drawn)	4	-3	8	8	x	x
CCc1ccc2c(c1)/C(=C/C(=O)c1cccs1)C(=O)N2	21	11	11	37*	-7	56*
O=C(NC(=S)Nc1ccccc1N1CCOCC1)c1sc2ccccc2c1Cl	1	0	-1	-2	8	x
NC(=O)CSc1nnc(-c2ccccc2)c(-c2ccccc2)n1	-4	2	-2	0	0	x
CC(Oc1ccc2c(-c3ccccc3)cc(=O)oc2c1)C(=O)NCC1CCC(C(=O)O)CC1 (stereo not drawn)	7	-4	-1	49*	-2	38*
CC12C=CC3(O1)C(C(=O)N(c1ccccc1)C3C(=O)NC1CCCC1)C2C(N)=O (stereo not drawn)	1	-4	-7	-3	8	x
O=C(O)c1ccc2c(c1)C(=O)/C(=C\c1ccco1)C2=O	18	34*	-6	30*	10	28
CCOc1ccccc1C1C(C#N)=C(N)Oc2cc(N)ccc21 (stereo not drawn)	24	8	4	31*	9	-1
Cc1c(Cl)cccc1N/C(SCC(=O)N1CCCCCC1)=C(/C#N)c1nc2ccccc2s1	4	-1	-3	35*	-3	34*
CCCCOc1cccc(OCC(=O)Nc2nc3ccccc3[nH]2)c1	10	1	-3	43*	-7	26
O=C(O)c1ccc(Nc2ccc(Cl)c(Cl)c2)c([N+](=O)[O-])c1	2	4	10	44*	-6	62*
FC(F)(F)c1cc(-c2ccco2)nc2ncnn12	-3	-1	2	2	0	x
Cc1cc(=O)oc2cc(OCC(=O)Nc3ccccc3C(=O)O)ccc12	5	3	-4	35*	1	39*
O=C1OC(/C=C/c2ccccc2)=NC/1=C\c1cccnc1	2	1	6	2	-6	x
COc1c(F)c(F)c(C(=O)Nc2ccc(N3CCN(C(C)=O)CC3)c(Cl)c2)c(F)c1F	4	-1	-5	31*	-3	20
Cc1cc(C)cc(CC(=O)N2CCC2(C)C(=O)NS(=O)(=O)c2ccc(Br)cc2)c1 (stereo not drawn)	23	-4	-2	-4	x	x
Cc1ccccc1NC(=O)Cc1nc(COC(=O)c2cc([N+](=O)[O-])ccc2N)cs1	9	1	-12	62*	-16	126*
CC(C)OC(=O)c1c(NC(=O)CCC(=O)O)sc2c1CCCCC2	32	-2	0	4	9	x
O=C(NN=Cc1cccc(O)c1O)c1ccccc1	10	7	8	39*	x	7
O=C(N/C(=C/c1cccc(Br)c1)c1nc(=S)[nH][nH]1)c1ccccc1	30	-1	2	-18	-24	x
O=C(O)c1ccccc1C(=O)c1ccc(N2CCCC2)c([N+](=O)[O-])c1	6	1	-8	1	6	x
SMILES	rCAG RNA binder	PRMT1 inh	SIAE primary	mABHD4 FP	HTRA1 inhibitor	mABHD4 conf
CCCN(CCC)C(=O)c1ccc2c(c1)S(=O)(=O)c1ccccc1C2=O	-7	-1	-8	1	0	x
CCOC(=O)[C@]12CCCC=C1N(Cc1ccccc1)C(=O)[C@H](CC(=O)N1CCN(C(=O)c3ccco3)CC1)C2	4	-6	-1	-4	x	x
O=C(O)c1cccc(NC(=O)c2ccccc2NC(=O)c2cccc([N+](=O)[O-])c2)c1	30	5	-10	-22	2	x
O=C(NNC(=O)C1CCCCC1)c1ccco1	-2	-2	9	0	6	x
CCCCCCC(=O)Nc1nc(C)c(-c2csc(Nc3cc(OC)ccc3OC)n2)s1	32	2	11	34*	16	49*
CCN1/C(=C\C=C2\C(=O)N(C)C(=S)N2C)Sc2ccccc21	1	21	-32	-17	-13	x
CC(=O)N1CCC(=NNc2nc3ccccc3s2)CC1	7	4	9	33*	10	14
COc1cccc(COC(=O)c2cc(=O)[nH]c3ccc(S(=O)(=O)N4CCOCC4)cc23)c1OC	11	-3	1	1	-2	x
Oc1ccc(/C=N/Nc2nc(N3CCCC3)nc(N3CCCC3)n2)cc1O	0	4	7	30*	27	25
O=C(O)CCCCCNC(=O)c1ccc(C(=O)NCCCCCC(=O)O)cc1	-3	6	-3	63*	9	3
CCOC(=O)c1cn(Cc2ccccc2)c(C(=O)OC(C)(C)C)c1O	-5	1	5	3	22	x
CCOc1ccccc1NC1=CC(=O)CC(c2ccccc2)C1 (stereo not drawn)	1	3	-3	37*	-17	-6
Cc1ccc2c(c1)C1CS(=O)(=O)N(C3CCCC3)CN1C2 (stereo not drawn)	7	3	-3	-4	x	x
Cc1ccc(S(=O)(=O)Nc2ccc3c(c2)n(C)c(=O)n3C)cc1	-1	3	4	2	2	x
CCN(CC)c1ccc2cc(C(N)=O)c(=O)oc2c1	-4	-4	10	41*	10	4
CCC(C)Sc1cccc(-c2nc3cc(C)ccn3c2NC2CCCCC2)c1 (stereo not drawn)	-2	0	4	39*	-8	52*
COc1ccccc1CNc1nc(NCCOc2ccccc2)c2sccc2n1	0	-5	6	37*	x	40*
Cc1cc(N2CCN(C(=O)Oc3ccc(C(F)(F)F)cc3)CC2)c2ccccc2n1	2	4	0	53*	x	23
CC(NCC(O)COCCC12CC3CC(CC(C3)C1)C2)c1ccccc1 (stereo not drawn)	0	-1	-3	31*	-6	28
CCN1CCN(C(=O)C(C)Sc2nnc3nc(C)cc(C)n23)CC1 (stereo not drawn)	1	0	0	9	0	x
COc1cc(CNc2ccc3[nH]c(=O)[nH]c3c2)ccc1OCc1ccccc1	5	8	9	30*	7	16
COc1ccc(C2NCCc3c2[nH]c2ccccc32)cc1CSc1nc2ccccc2s1 (stereo not drawn)	12	4	17	30*	-25	34*
Cc1ccc(Nc2ccc(C(=O)O)cc2[N+](=O)[O-])cc1	5	7	-2	30*	4	55*
CN(C(=S)Nc1ccc(SC(F)F)cc1)c1ccc(O)cc1	14	30*	17	45*	31	-4
